# Test results: ChEMBL document CHEMBL3232844, “Synthesis and structure activity relationships of schweinfurthin indoles” (2014)
# Experiments:
# Assay type in all cases: functional
# [1] = tested on: CCRF-CEM; assay: Cytotoxicity against human CCRF-CEM cells
# [2] = tested on: K562; assay: Cytotoxicity against human K562 cells
# Outline: (§1)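 Tested in a 60-cell-line human tumor panel screen; the read-out is growth inhibition, reported as GI50 for each cell line.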
# [3] = tested on: MOLT-4; assay: Cytotoxicity against human MOLT4 cells; outline: as §1
# [4] = tested on: A549; assay: Cytotoxicity against human A549 cells; outline: as §1
# [5] = Cytotoxicity against human EKVX cells; outline: as §1
# [6] = tested on: HOP-62; assay: Cytotoxicity against human HOP62 cells; outline: as §1
# [7] = tested on: NCI-H226; assay: Cytotoxicity against human NCI-H226 cells; outline: as §1
# [8] = tested on: NCI-H23; assay: Cytotoxicity against human NCI-H23 cells; outline: as §1
# [9] = tested on: COLO 205; assay: Cytotoxicity against human COLO205 cells; outline: as §1
# [10] = tested on: HCC 2998; assay: Cytotoxicity against human HCC2998 cells; outline: as §1
# [11] = Cytotoxicity against human HCT15 cells; outline: as §1
# [12] = tested on: HT-29; assay: Cytotoxicity against human HT-29 cells; outline: as §1
# [13] = tested on: KM12; assay: Cytotoxicity against human KM12 cells; outline: as §1
# [14] = tested on: SF-295; assay: Cytotoxicity against human SF295 cells; outline: as §1
# [15] = tested on: SF-539; assay: Cytotoxicity against human SF539 cells; outline: as §1
# [16] = tested on: SNB-19; assay: Cytotoxicity against human SNB19 cells; outline: as §1
# [17] = tested on: SNB-75; assay: Cytotoxicity against human SNB75 cells
# Outline: (§2)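 Cell line run as part of the 60-cell-line screening panel; growth inhibition was reported as a GI50 for each line.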
# [18] = tested on: U-251; assay: Cytotoxicity against human U251 cells; outline: as §2
# [19] = tested on: LOX IMVI; assay: Cytotoxicity against human LOXIMVI cells; outline: as §1
# [20] = tested on: M14; assay: Cytotoxicity against human M14 cells; outline: as §1
# [21] = tested on: NCI-H322M; assay: Cytotoxicity against human NCI-H322M cells; outline: as §1
# [22] = tested on: NCI-H460; assay: Cytotoxicity against human NCI-H460 cells; outline: as §1
# [23] = read-out: pLC50 (the source's name) (converted)
compound,measurement,setting,value
COc1cc(/C=C/c2cc(OC)c3c(C/C=C(\C)CCC=C(C)C)c[nH]c3c2)cc2c1O[C@]1(C)CC[C@@H](O)C(C)(C)[C@H]1C2,GI50,[1],0.295 µM
same,CC50,[1]; [23],> 100 µM
same,GI50,[2],0.427 µM
same,CC50,[2]; [23],> 100 µM
same,TGI,[2]; read-out: pTGI (converted),3.89 µM
same,GI50,[3],0.251 µM
same,CC50,[3]; [23],> 100 µM
same,TGI,[3]; read-out: pTGI (converted),0.851 µM
same,GI50,[4],1.66 µM
same,CC50,[4]; [23],> 100 µM
same,TGI,[4]; read-out: pTGI (converted),36.3 µM
same,GI50,[5],1.82 µM
same,CC50,[5]; [23],> 100 µM
same,TGI,[5]; read-out: pTGI (converted),> 100 µM
same,GI50,[6],1.07 µM
same,CC50,[6]; [23],22.4 µM
same,TGI,[6]; read-out: pTGI (converted),4.79 µM
same,GI50,[7],8.32 µM
same,CC50,[7]; [23],61.7 µM
same,TGI,[7]; read-out: pTGI (converted),24.5 µM
same,GI50,[8],2.34 µM
same,CC50,[8]; [23],66.1 µM
same,TGI,[8]; read-out: pTGI (converted),16.6 µM
same,GI50,[9],1.02 µM
same,CC50,[9]; [23],6.03 µM
same,TGI,[9]; read-out: pTGI (converted),2.45 µM
same,GI50,[10],11.5 µM
same,CC50,[10]; [23],57.5 µM
same,TGI,[10]; read-out: pTGI (converted),25.7 µM
same,GI50,[11]; HCT-15,1.82 µM
same,CC50,"[11]; HCT-15, read-out: pLC50 (the source's name) (converted)",66.1 µM
same,TGI,"[11]; HCT-15, read-out: pTGI (converted)",11.5 µM
same,GI50,[12],0.447 µM
same,CC50,[12]; [23],> 100 µM
same,TGI,[12]; read-out: pTGI (converted),2.75 µM
same,GI50,[13],0.562 µM
same,CC50,[13]; [23],5.13 µM
same,TGI,[13]; read-out: pTGI (converted),1.95 µM
same,GI50,[14]; read-out: GI50,0.2 µM
same,GI50,[14]; read-out: pGI50 (converted),0.204 µM
same,TGI,[14]; read-out: pTGI (converted),0.575 µM
same,GI50,[15],0.148 µM
same,CC50,[15]; [23],5.37 µM
same,TGI,[15]; read-out: pTGI (converted),0.871 µM
same,GI50,[16],1.7 µM
same,CC50,[16]; [23],58.9 µM
same,TGI,[16]; read-out: pTGI (converted),13.5 µM
same,GI50,[17],0.145 µM
same,CC50,[17]; [23],40.7 µM
same,TGI,[17]; read-out: pTGI (converted),0.692 µM
same,GI50,[18],0.759 µM
same,CC50,[18]; [23],39.8 µM
same,TGI,[18]; read-out: pTGI (converted),12.9 µM
same,GI50,[19],1 µM
same,CC50,[19]; [23],7.59 µM
same,TGI,[19]; read-out: pTGI (converted),2.75 µM
same,GI50,[20],1.17 µM
same,CC50,[20]; [23],8.51 µM
same,TGI,[20]; read-out: pTGI (converted),3.16 µM
same,GI50,[21],19.1 µM
same,CC50,[21]; [23],> 100 µM
same,TGI,[21]; read-out: pTGI (converted),> 100 µM
same,GI50,[22],1.17 µM
same,CC50,[22]; [23],43.7 µM
same,TGI,[22]; read-out: pTGI (converted),9.12 µM
